Source: PubChem (several laboratories)
Sampled rows, rich in hits. Any-hit rate of the full collection: about 4.1%.
KCNK9 inh – KCNK9 potassium channel inhibitors, primary screen, HEK293 cells, thallium flux; Potassium channel subfamily K member 9 (Homo sapiens), Q9NPC2; FluxOR thallium flux fluorescence; hits give low values; B-score at 10 µM; 310,000 compounds, 1.2% hits;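 active means ratio B-score over 3 SD below the library mean, with starting fluorescence within 5 SD of its mean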;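 further: negative B-score means less thallium flux so channel inhibition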
KCNK3 block – human KCNK3 channel inhibitors, primary screen, CHO cells, FluxOR thallium flux, B-score | Potassium channel subfamily K member 3 (Homo sapiens), O14649 | FluxOR fluorescence; hits give low values | B-score at 10 µM | 340,000 compounds, 0.84% hits | AID 602410, 2012;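 active means B-score under library mean minus 4 SD, starting fluorescence ratio at most library mean plus 5 SD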;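 further: more negative B-score means stronger inhibition of thallium flux through KCNK3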
Cl transport mod – KCC2 cotransporter modulators, thallium flux, primary screen, cell-based, HEK293 KCC2, FluoZin-2 fluorescence, MLSMR | Solute carrier family 12 member 5 (Homo sapiens), Q9H2X9 | KCC2 cells, thallium flux FluoZin-2 fluorescence | B-score of Tl+ flux slope (higher = more flux/activation; lower = inhibition) at 10 µM | 190,000 compounds, 2.2% hits | AID 1456, 2008;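 active means thallium flux slope and its plate-corrected score both differing from the plate sample mean at a set confidence after two filtering rounds, in either direction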;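 further: slope of fluorescence scaled to starting intensity during 10 to 20 s after thallium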
KCNQ1 act – potentiators or activators of KCNQ1 channel, primary screen, cell-based, thallium flux, high-throughput; CHO-K1 KCNQ1, thallium flux FluxOR fluorescence; hits give high values; B-score at 10 µM; 310,000 compounds, 0.35% hits;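 active means fluorescence ratio B-score, a plate-corrected score, at least three library SD, with initial intensity B-score within 5 SD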
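Assay system: stable KCNQ1 CHO-K1 line; medium: assay buffer, equal DMSO in all wells; timing: 90 min dye loading and 20 min compound exposure, both at room temperature; technique: kinetic FluxOR thallium fluorescence, 10-s 1-Hz baseline, 110-s post-stimulus read; read-out basis: B score of baseline-normalized fluorescence ratio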
KCNQ1 block – inhibitors of human KCNQ1 channel, primary screen, cell-based, thallium flux, high-throughput. Potassium voltage-gated channel subfamily KQT member 1 (Homo sapiens), P51787. CHO-K1 KCNQ1, FluxOR thallium flux fluorescence; hits give high values. B-score at 10 µM. 310,000 compounds, 1.3% hits. AID 2642, 2010;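 active means compounds whose thallium flux B-score, printed positive for inhibition, exceeds three library SD while starting fluorescence stays within three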;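 further: channel opened by potassium depolarization with thallium stimulus after 20 min compound exposure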
hERG protect – hERG rescue from dofetilide block, primary screen, cell-based, CHO-hERG, FluxOR thallium flux, dofetilide IC70; Voltage-gated inwardly rectifying potassium channel KCNH2 (Homo sapiens), Q12809; dofetilide IC70 present; activation (rescue from dofetilide block), less the hit threshold, % at 10 µM; 310,000 compounds, 0.51% hits; AID 1511, 2009;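 active means activation above the mean of controls blocked by dofetilide plus 5 SD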;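 further: thallium influx through hERG after potassium depolarization seen as dye fluorescence rise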
KCNQ1 inh valid – KCNQ1 potassium channel inhibitors, confirmation, cell-based, Tl flux, duplicate; shares compounds with KCNQ1 block; 1,600 compounds, 93% hits; AID 588353, 2011; KCNQ1 cell line, FluxOR thallium flux fluorescence; inhibition, % at 10 µM;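 active means primary screen active, with duplicate mean exceeding buffer control mean plus 3 SD of buffer wells, cut at about 28% in these data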;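 further: 0% = buffer control ratio and 100% = XE991 inhibitor control ratio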
CHO Tl flux – thallium flux effects in parental CHO cells, counter-screen for KCNQ1 inhibitor project, cell-based, Tl flux; shares compounds with KCNQ1 block; parental CHO-K1, FluxOR thallium flux fluorescence ratio; hits give low values; zero means no signal rise above baseline; fluorescence ratio (Tl flux) at 10 µM; 1,600 compounds, 21% hits;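 active means mean of duplicate thallium-flux fluorescence ratios in parental host cells more than 5 SD below the buffer control mean, cut at about 0.38 in these data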;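 further: ratio is peak minus minimum fluorescence divided by baseline fluorescence; actives read low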
KCNQ1 APC inh – KCNQ1 channel inhibitors, confirmation, orthogonal assay, cell-based, automated electrophysiology; shares compounds with KCNQ1 block; KCNQ1-CHO cells, automated patch clamp current; calls only at 10 µM; 490 compounds, 20% hits;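 active means KCNQ1 current drop exceeding 3 SD of negative control wells, seen in both duplicate runs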;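 further: steady state current during a 2 s step from -80 to +40 mV; negative values mean current inhibition and positive values mean potentiation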
KCNQ2 inh – KCNQ2 channel inhibition, selectivity assay for KCNQ1 inhibitor project, cell-based. inhibition, % at 10 µM. 1,600 compounds, 71% hits. AID 651746, 2012. shares compounds with KCNQ1 block. KCNQ2 cells, FluxOR thallium flux fluorescence;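 active means mean percent inhibition of the KCNQ2 thallium signal more than 5 SD above the buffer-only control wells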;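 further: KCNQ2 expressed in CHO cells; 0% = buffer control wells and 100% = XE-991 inhibitor control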
Target sequence (O88943 whole entry, looked up): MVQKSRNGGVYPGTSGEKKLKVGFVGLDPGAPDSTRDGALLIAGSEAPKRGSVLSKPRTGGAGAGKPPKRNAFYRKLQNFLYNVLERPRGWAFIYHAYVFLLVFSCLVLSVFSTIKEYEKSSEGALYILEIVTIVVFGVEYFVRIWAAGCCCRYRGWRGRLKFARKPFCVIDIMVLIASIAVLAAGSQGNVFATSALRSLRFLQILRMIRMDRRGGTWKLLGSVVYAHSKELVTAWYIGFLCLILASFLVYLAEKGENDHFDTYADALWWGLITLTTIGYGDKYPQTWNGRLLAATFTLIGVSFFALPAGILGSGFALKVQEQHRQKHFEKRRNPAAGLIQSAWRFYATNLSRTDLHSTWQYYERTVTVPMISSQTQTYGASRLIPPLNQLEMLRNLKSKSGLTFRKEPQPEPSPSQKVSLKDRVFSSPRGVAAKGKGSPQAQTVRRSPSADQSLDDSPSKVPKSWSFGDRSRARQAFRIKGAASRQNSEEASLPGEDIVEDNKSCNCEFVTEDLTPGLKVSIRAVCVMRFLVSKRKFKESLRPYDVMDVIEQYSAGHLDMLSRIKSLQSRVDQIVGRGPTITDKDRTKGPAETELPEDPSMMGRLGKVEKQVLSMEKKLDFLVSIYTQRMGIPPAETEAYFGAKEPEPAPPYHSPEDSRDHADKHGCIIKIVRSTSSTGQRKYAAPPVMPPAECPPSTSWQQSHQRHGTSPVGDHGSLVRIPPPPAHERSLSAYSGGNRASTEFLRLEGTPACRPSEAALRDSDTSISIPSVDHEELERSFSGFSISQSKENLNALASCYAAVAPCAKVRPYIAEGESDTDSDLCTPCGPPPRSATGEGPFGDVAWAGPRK
KCNQ1-KCNE1 inh – KCNQ1/KCNE1 channel inhibition, selectivity assay for KCNQ1 inhibitor project, CHO-K1 cells, thallium flux, FluxOR. shares compounds with KCNQ1 block. FluxOR thallium flux fluorescence. inhibition, % at 10 µM. 1,600 compounds, 77% hits;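 active means mean percent inhibition of duplicate wells above the buffer-only control mean plus 3 SD of those controls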;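 further: 0% = buffer only wells and 100% = XE-991 inhibitor control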
The depositor's hits bear a star.

Results for CC(C)[C@H](N)c1cn([C@@H](CC(N)=O)C(=O)N2CCNCC2)nn1 ?
KCNK3 block: inactive

How did N#Cc1ccccc1NC(=O)C1SC(=Nc2ccccc2)C(C(=O)Nc2ccc(Cl)cc2)=C1N (stereo not given) do in these assays?
KCNK9 inh: inactive; KCNK3 block: inactive; Cl transport mod: -0.222; KCNQ1 act: inactive; KCNQ1 block: 10*; hERG protect: -20.9; KCNQ1 inh valid: 112.5*; CHO Tl flux: 0.429; KCNQ1 APC inh: inactive; KCNQ2 inh: 97.3%*; KCNQ1-KCNE1 inh: 82.0%*

Results for COc1ccccc1NC(=O)/C(C#N)=C/c1cccn1C ?
KCNK9 inh: inactive; KCNK3 block: inactive; KCNQ1 act: inactive; KCNQ1 block: inactive; hERG protect: -3.3

How did COc1ccc(CCN(C)C(=O)COc2ccc(C(=O)c3ccccc3)cc2)cc1OC do in these assays?
KCNK9 inh: inactive; KCNK3 block: inactive; KCNQ1 act: inactive; KCNQ1 block: inactive; hERG protect: -9.6

How did CN(CC(=O)Nc1ccccc1Br)C(=O)c1sccc1-c1ccccc1 do in these assays?
KCNK3 block: inactive

How did CCOC(=O)C1CCN(S(=O)(=O)c2ccc3[nH]c4c(c3c2)CCCC4)CC1 do in these assays?
KCNK9 inh: inactive; KCNK3 block: inactive; KCNQ1 act: inactive; KCNQ1 block: 6*; hERG protect: -9.8; KCNQ1 inh valid: 101.5*; CHO Tl flux: 0.499; KCNQ1 APC inh: active; KCNQ2 inh: 67.0%*; KCNQ1-KCNE1 inh: 102.5%*

How did CC(C)(C)C(=O)Nc1cc(NC(=O)C(C)(C)C)cc(C(=O)Nc2c[nH]c(=O)[nH]c2=O)c1 do in these assays?
KCNK9 inh: inactive; KCNK3 block: inactive; KCNQ1 act: inactive; KCNQ1 block: inactive; hERG protect: -8.5

What do the screens show for `Cc1ccc(OCC(O)CN2CCC(Cc3ccccc3)CC2)c(C)c1` (stereo not given)?
KCNK9 inh: inactive; KCNK3 block: inactive; KCNQ1 act: inactive; KCNQ1 block: 7*; hERG protect: -17.4; KCNQ1 inh valid: 31.0*; CHO Tl flux: 0.443; KCNQ2 inh: 76.3%*; KCNQ1-KCNE1 inh: 63.0%*

How did COc1nc(C)cc(C)c1S(=O)(=O)c1ccccc1 do in these assays?
KCNK9 inh: inactive; KCNK3 block: inactive; KCNQ1 act: inactive; KCNQ1 block: inactive; hERG protect: -2.6

How did Cc1cccc(-c2cc(C(=O)Nc3ccc4c(c3)OCCO4)c3ccccc3n2)c1 do in these assays?
KCNK9 inh: inactive; KCNK3 block: inactive; Cl transport mod: 0.0113; KCNQ1 act: inactive; KCNQ1 block: 9*; hERG protect: -10.4; KCNQ1 inh valid: 77.5*; CHO Tl flux: 0.388; KCNQ2 inh: 116.3%*; KCNQ1-KCNE1 inh: 93.0%*

What do the screens show for `CC1(C)CCN2CCC(C)(C)c3c(O)ccc1c32`?
KCNK9 inh: inactive; KCNK3 block: inactive; KCNQ1 act: inactive; KCNQ1 block: 11*; hERG protect: -8.3; KCNQ1 inh valid: 70.0*; CHO Tl flux: 0.524; KCNQ2 inh: 62.3%*; KCNQ1-KCNE1 inh: 58.0%*

How did Oc1ccccc1N=Nc1ccccc1O do in these assays?
KCNK9 inh: inactive; KCNK3 block: inactive; Cl transport mod: -0.703; KCNQ1 act: inactive; KCNQ1 block: 13*; hERG protect: -11.9; KCNQ1 inh valid: 61.5*; CHO Tl flux: 0.505; KCNQ2 inh: inactive; KCNQ1-KCNE1 inh: inactive

How did Nc1ncnc2c1ncn2[C@@H]1O[C@H](CNCc2ccccc2OCc2ccc(Cl)cc2Cl)[C@@H](O)[C@H]1O do in these assays?
KCNK3 block: inactive

How did COc1cccc(-c2csc(N3CCN(C(=O)NC45CC6CC(CC(C6)C4)C5)CC3)n2)c1 do in these assays?
KCNK9 inh: inactive; KCNK3 block: inactive; Cl transport mod: 0.794; KCNQ1 act: inactive; KCNQ1 block: 8*; hERG protect: -10.8; KCNQ1 inh valid: 102.5*; CHO Tl flux: 0.434; KCNQ2 inh: 106.0%*; KCNQ1-KCNE1 inh: 136.0%*

How did O=C(c1cccc(S(=O)(=O)N2CCN(c3ccc(F)cc3)CC2)c1)N1CCCC(C(F)(F)F)C1 (stereo not given) do in these assays?
KCNK9 inh: inactive; KCNK3 block: inactive; KCNQ1 act: inactive; KCNQ1 block: 6*; hERG protect: -14.1; KCNQ1 inh valid: 94.0*; CHO Tl flux: 0.484; KCNQ1 APC inh: inactive; KCNQ2 inh: 89.0%*; KCNQ1-KCNE1 inh: 64.5%*

What do the screens show for `COc1ccc(-c2cc(C)no2)cc1S(=O)(=O)N1CCOc2ccc(Cl)cc21`?
KCNK9 inh: inactive; KCNK3 block: inactive; KCNQ1 act: inactive; KCNQ1 block: inactive; hERG protect: -4.8

Results for N#Cc1c(-c2cccs2)nc(SCc2ccc(Cl)cc2)[nH]c1=O ?
KCNK9 inh: inactive; KCNK3 block: inactive; Cl transport mod: -3.47*; KCNQ1 act: inactive; KCNQ1 block: 8*; hERG protect: -11.9; KCNQ1 inh valid: 0.0; CHO Tl flux: 0.562; KCNQ2 inh: inactive; KCNQ1-KCNE1 inh: inactive
